Data published in the M2OR odorant receptor database.
Residue numbers refer to the chain shown, from its start.

Tests used:
Settings in all cases: stereoisomer not certain
OR5AR1 (Homo sapiens) = target: T1, OR5AR1 (Homo sapiens) (UniProt Q8NGP9)
T1 sequence (whole entry): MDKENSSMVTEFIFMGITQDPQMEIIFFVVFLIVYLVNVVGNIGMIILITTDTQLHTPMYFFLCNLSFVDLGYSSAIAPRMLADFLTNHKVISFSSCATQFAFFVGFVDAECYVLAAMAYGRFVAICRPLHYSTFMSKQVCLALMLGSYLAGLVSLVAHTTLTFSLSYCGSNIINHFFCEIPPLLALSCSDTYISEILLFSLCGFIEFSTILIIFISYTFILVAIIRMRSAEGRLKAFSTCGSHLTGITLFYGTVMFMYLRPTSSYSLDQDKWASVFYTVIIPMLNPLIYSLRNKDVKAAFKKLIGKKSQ
Summary of the method: (§1)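 Transient luciferase assays in mammalian cell lines were common, though methods varied by source. The values come from published papers and their supplementary material, with extra details from the original authors when needed. Responsive refers to a measured signal the original authors judged statistically different from baseline, and non-responsive (inactive) to the remainder.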

OR5AS1 (Homo sapiens) = target: T2, OR5AS1 (Homo sapiens) (UniProt Q8N127)
T2 sequence (whole entry): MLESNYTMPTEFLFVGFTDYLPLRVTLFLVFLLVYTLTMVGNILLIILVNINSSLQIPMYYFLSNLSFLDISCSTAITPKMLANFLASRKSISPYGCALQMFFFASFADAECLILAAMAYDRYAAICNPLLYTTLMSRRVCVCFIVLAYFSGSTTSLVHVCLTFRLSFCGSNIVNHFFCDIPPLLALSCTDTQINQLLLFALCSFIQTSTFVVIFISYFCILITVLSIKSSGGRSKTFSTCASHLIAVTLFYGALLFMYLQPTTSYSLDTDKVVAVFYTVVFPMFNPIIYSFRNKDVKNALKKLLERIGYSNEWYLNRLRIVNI
Summary of the method: as §1

OR5AU1 (Homo sapiens) = target: T3, OR5AU1 (Homo sapiens) (UniProt Q8NGC0)
T3 sequence (whole entry): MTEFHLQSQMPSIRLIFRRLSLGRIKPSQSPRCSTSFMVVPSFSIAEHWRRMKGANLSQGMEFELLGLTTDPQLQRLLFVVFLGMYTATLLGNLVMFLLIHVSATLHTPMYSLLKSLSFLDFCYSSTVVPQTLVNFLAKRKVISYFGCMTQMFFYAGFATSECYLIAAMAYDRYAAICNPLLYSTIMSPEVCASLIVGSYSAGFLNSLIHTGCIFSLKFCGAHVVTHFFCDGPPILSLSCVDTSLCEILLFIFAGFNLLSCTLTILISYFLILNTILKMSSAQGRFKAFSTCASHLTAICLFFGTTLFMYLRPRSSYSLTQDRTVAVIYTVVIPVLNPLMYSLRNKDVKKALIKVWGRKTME
Summary of the method: as §1

OR5B12 (Homo sapiens) = target: T4, OR5B12 (Homo sapiens) (UniProt Q96R08)
T4 sequence (whole entry): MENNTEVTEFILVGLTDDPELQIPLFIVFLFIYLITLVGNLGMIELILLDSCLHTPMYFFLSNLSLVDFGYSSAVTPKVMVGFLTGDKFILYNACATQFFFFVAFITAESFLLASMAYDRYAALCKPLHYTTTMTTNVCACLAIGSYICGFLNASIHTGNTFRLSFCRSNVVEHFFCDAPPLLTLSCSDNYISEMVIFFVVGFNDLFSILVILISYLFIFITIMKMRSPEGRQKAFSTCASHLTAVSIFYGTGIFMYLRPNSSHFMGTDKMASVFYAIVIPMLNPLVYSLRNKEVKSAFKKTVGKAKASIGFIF
Summary of the method: as §1

OR5B17 (Homo sapiens) = target: T5, OR5B17 (Homo sapiens) (UniProt Q8NGF7)
T5 sequence (whole entry): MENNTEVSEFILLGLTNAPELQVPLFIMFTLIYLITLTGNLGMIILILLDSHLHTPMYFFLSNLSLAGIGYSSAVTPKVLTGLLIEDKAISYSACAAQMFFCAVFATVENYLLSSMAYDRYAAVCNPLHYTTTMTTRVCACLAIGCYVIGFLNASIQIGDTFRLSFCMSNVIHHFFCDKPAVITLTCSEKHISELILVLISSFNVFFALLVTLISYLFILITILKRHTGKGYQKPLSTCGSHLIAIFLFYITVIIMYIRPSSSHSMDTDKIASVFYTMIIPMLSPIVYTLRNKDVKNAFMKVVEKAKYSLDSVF
Summary of the method: as §1

OR5B2 (Homo sapiens) = target: T6, OR5B2 (Homo sapiens) (UniProt Q96R09)
T6 sequence (whole entry): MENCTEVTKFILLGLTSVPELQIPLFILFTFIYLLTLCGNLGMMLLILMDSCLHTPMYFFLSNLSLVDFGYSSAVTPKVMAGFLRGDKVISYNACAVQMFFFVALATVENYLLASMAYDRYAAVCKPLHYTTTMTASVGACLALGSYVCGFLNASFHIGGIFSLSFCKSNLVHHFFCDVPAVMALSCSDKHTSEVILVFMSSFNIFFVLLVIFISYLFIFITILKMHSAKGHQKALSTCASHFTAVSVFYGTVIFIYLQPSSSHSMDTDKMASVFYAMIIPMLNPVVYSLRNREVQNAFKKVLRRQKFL
Summary of the method: as §1

OR5B2 E6D = system: T7, OR5B2 E6D
T7 sequence (whole entry): T6 sequence (whole entry) with E6D
Summary of the method: as §1

OR5B21 (Homo sapiens) = target: T8, OR5B21 (Homo sapiens) (UniProt A6NL26)
T8 sequence (whole entry): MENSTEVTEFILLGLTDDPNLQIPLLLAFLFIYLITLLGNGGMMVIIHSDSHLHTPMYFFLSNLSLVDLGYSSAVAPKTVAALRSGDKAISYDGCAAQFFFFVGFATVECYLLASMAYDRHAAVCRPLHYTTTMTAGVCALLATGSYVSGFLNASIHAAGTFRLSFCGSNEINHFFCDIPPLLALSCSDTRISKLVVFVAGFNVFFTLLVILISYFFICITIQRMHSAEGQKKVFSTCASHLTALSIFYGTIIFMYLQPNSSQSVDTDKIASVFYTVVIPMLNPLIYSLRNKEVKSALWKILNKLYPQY
Summary of the method: as §1

OR5B3 (Homo sapiens) = target: T9, OR5B3 (Homo sapiens) (UniProt Q8NH48)
T9 sequence (whole entry): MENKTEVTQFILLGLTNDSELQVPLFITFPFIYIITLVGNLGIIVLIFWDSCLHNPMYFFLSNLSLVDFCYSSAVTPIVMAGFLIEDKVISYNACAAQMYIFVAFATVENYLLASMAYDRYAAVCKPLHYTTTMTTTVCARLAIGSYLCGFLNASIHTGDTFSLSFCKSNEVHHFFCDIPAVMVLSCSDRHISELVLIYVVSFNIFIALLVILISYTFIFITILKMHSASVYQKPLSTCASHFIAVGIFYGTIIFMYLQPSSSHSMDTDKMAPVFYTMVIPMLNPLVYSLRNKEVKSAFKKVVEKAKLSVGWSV
Summary of the method: as §1

OR5B3 I198V G247A = system: T10, OR5B3 I198V G247A
T10 sequence (whole entry): T9 sequence (whole entry) with I198V, G247A
Summary of the method: as §1

OR5BC C141R = system: T11, OR5BC C141R
T11 sequence (whole entry): T4 sequence (whole entry) with C141R
Summary of the method: as §1

OR5BH L80I I85M = system: T12, OR5BH L80I I85M
T12 sequence (whole entry): T5 sequence (whole entry) with L80I, I85M
Summary of the method: as §1

OR5BH L80I = system: T13, OR5BH L80I
T13 sequence (whole entry): T5 sequence (whole entry) with L80I
Summary of the method: as §1

OR5C1 (Homo sapiens) = target: T14, OR5C1 (Homo sapiens) (UniProt Q8NGR4)
T14 sequence (whole entry): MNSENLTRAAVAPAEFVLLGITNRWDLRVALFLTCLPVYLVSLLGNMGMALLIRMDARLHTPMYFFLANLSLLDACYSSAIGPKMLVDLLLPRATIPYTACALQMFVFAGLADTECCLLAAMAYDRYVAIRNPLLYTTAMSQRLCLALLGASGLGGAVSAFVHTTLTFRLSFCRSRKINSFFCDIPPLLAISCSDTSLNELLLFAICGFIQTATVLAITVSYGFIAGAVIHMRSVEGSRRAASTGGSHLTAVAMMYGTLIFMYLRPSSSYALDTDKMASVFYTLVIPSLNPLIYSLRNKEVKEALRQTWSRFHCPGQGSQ
Summary of the method: as §1

OR5D13 (Homo sapiens) = target: T15, OR5D13 (Homo sapiens) (UniProt Q8NGL4)
T15 sequence (whole entry): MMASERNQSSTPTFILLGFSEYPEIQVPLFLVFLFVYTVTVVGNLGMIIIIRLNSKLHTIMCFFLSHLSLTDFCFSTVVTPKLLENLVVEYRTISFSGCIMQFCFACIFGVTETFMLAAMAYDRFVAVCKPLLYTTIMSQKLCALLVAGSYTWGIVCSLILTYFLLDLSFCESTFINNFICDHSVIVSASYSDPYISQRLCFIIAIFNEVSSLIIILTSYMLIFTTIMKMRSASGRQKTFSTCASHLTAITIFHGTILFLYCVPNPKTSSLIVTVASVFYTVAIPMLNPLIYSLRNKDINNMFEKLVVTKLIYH
Summary of the method: as §1

OR5D14 (Homo sapiens) = target: T16, OR5D14 (Homo sapiens) (UniProt Q8NGL3)
T16 sequence (whole entry): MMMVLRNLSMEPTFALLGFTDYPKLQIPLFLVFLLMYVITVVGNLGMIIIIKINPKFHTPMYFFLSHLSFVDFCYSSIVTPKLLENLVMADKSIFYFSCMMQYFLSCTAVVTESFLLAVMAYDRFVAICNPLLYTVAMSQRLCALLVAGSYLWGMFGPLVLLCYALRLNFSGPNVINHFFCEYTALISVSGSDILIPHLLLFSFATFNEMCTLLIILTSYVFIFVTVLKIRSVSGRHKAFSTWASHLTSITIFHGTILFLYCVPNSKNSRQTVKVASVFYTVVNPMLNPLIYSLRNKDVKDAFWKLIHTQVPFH
Summary of the method: as §1

OR5D16 (Homo sapiens) = target: T17, OR5D16 (Homo sapiens) (UniProt Q8NGK9)
T17 sequence (whole entry): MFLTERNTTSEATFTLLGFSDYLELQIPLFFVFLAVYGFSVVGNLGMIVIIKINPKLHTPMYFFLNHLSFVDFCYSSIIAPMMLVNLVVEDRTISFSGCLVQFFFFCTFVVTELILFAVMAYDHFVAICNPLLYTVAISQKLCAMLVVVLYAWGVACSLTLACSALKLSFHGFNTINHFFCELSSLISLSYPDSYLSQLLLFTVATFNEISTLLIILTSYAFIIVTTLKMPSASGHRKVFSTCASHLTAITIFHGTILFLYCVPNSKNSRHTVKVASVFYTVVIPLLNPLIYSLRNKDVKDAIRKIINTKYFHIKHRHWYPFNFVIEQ
Summary of the method: as §1

OR5D18 (Homo sapiens) = target: T18, OR5D18 (Homo sapiens) (UniProt Q8NGL1)
T18 sequence (whole entry): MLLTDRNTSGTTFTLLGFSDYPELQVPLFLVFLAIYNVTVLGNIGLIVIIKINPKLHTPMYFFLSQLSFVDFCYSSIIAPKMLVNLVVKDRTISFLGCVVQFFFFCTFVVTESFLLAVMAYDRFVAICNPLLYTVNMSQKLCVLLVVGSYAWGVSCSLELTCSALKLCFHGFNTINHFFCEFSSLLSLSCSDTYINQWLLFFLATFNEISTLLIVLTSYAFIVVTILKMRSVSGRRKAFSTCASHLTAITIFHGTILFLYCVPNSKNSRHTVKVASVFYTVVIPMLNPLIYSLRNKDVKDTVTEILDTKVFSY
Summary of the method: as §1

OR5DD C62Y = system: T19, OR5DD C62Y
T19 sequence (whole entry): T15 sequence (whole entry) with C62Y
Summary of the method: as §1

OR5DE S249A L290P = system: T20, OR5DE S249A L290P
T20 sequence (whole entry): T16 sequence (whole entry) with S249A, L290P
Summary of the method: as §1

Measured: odorant receptor agonist call;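 also: active if original authors judged signal statistically different from baseline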

CCC1OC(=O)C(O)=C1C (stereo not given)
inactive: all assays above
